Test results: ChEMBL document CHEMBL1156965, “Design, synthesis and antimalarial/anticancer evaluation of spermidine linked artemisinin conjugates designed to exploit polyamine transporters in Plasmodium falciparum and HL-60 cancer cell lines” (Bioorg Med Chem, 2010)

Legend:
HL-60 = experiment: Antitumor activity against human HL60 cells after 72 hrs by MTT assay; format: functional, cell-based; details: HL-60, 72 h
In short: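 HL-60 cells in RPMI-1640 with 10% FBS and 1% L-glutamine, passages 5–15, viability >95%. 2.5 × 10^4 cells/well exposed to 0.01–100 µM for 72 h, DMSO final <0.5% v/v. MTT added for 4 h at 37 °C, then SDS/DMF lysis for 4 h. A570, reference 590 nm, as % of vehicle. Quadruplicate, ≥3 experiments. IC50 from individual curves.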

Plasmodium falciparum = experiment: Antimalarial activity against chloroquine-sensitive Plasmodium falciparum 3D7 infected in human erythrocytes assessed as [3H]hypoxanthine incorporation after 24 hrs by liquid scintillation and luminescence counting; format: functional, organism-based
In short: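 3D7 P. falciparum kept in human erythrocytes in RPMI-1640 with 25 mM HEPES, 32 mM NaHCO3, 10% human serum, under 3% O2/4% CO2/93% N2. Assay at 2% parasitemia, 0.5% haematocrit, triplicate, 37 °C. 0.5 µCi [3H]-hypoxanthine added after 24 h, then 24 h more (48 h total). Harvested and scintillation counted. IC50 by probit interpolation of log dose–response versus control wells.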

Row | SMILES | IC50 (HL-60) [nM] | IC50 (Plasmodium falciparum) [nM]
1 | C[C@H]1[C@@H](CCNCCCCNCCCN)O[C@@H]2O[C@@]3(C)CC[C@H]4[C@H](C)CC[C@@H]1[C@@]24OO3 | 17800 | 259
2 | C[C@H]1[C@@H](CCNCCCN(CCCCNC(=O)OC(C)(C)C)C(=O)OC(C)(C)C)O[C@@H]2O[C@@]3(C)CC[C@H]4[C@H](C)CC[C@@H]1[C@@]24OO3 | 16600 | 0.76
3 | C[C@H]1[C@@H](CCN(CCCCNC(=O)OC(C)(C)C)CCCNC(=O)OC(C)(C)C)O[C@@H]2O[C@@]3(C)CC[C@H]4[C@H](C)CC[C@@H]1[C@@]24OO3 | > 100000 | > 100
4 | C[C@H]1[C@@H](CCNCCCCN(CCCNC(=O)OC(C)(C)C)C(=O)OC(C)(C)C)O[C@@H]2O[C@@]3(C)CC[C@H]4[C@H](C)CC[C@@H]1[C@@]24OO3 | 11600 | 0.21
5 | C[C@H]1[C@@H](CC(=O)NCCCN(CCCCNC(=O)OC(C)(C)C)C(=O)OC(C)(C)C)O[C@@H]2O[C@@]3(C)CC[C@H]4[C@H](C)CC[C@@H]1[C@@]24OO3 | 31200 | 4.3
6 | C[C@H]1[C@@H](CC(=O)N(CCCCNC(=O)OC(C)(C)C)CCCNC(=O)OC(C)(C)C)O[C@@H]2O[C@@]3(C)CC[C@H]4[C@H](C)CC[C@@H]1[C@@]24OO3 | > 100000 | 4.8
7 | C[C@H]1[C@@H](CC(=O)NCCCCN(CCCNC(=O)OC(C)(C)C)C(=O)OC(C)(C)C)O[C@@H]2O[C@@]3(C)CC[C@H]4[C@H](C)CC[C@@H]1[C@@]24OO3 | 22000 | 2.6
8 | C[C@H]1[C@@H](CCNCCCNCCCCN)O[C@@H]2O[C@@]3(C)CC[C@H]4[C@H](C)CC[C@@H]1[C@@]24OO3 | 29200 | 350
9 | C[C@H]1[C@@H](CCN(CCCN)CCCCN)O[C@@H]2O[C@@]3(C)CC[C@H]4[C@H](C)CC[C@@H]1[C@@]24OO3 | > 100000 | 15.2
10 | C[C@H]1[C@@H](CC(=O)NCCCCNCCCN)O[C@@H]2O[C@@]3(C)CC[C@H]4[C@H](C)CC[C@@H]1[C@@]24OO3 | 35200 | 727
11 | C[C@H]1[C@@H](CC(=O)NCCCNCCCCN)O[C@@H]2O[C@@]3(C)CC[C@H]4[C@H](C)CC[C@@H]1[C@@]24OO3 | 47700 | 81
12 | C[C@H]1[C@@H](CC(=O)N(CCCN)CCCCN)O[C@@H]2O[C@@]3(C)CC[C@H]4[C@H](C)CC[C@@H]1[C@@]24OO3 | > 100000 | 108
13 | C[C@@H]1CC[C@H]2[C@@H](C)C(=O)O[C@@H]3O[C@@]4(C)CC[C@@H]1[C@]32OO4 [ARTEMISININ] | – | 9.2
